Calls of active or inactive are those of the source. No cut-off for these calls is given here.
Assays:
[1] = Cytotoxicity against MDCK cells assessed as cell death after 72 hrs by MTT assay; type: cell-based, Canis lupus familiaris; conditions: dog
Outline: (§1)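 MDCK or RD cells at 2 × 10^4/well in E10, overnight at 37 °C/5% CO2, DPBS wash, then exposed to graded compound concentrations for 72 h. MTT added for 3 h, formazan dissolved in DMSO, absorbance read at 570 nm. CC50 (50% cell death) by Reed–Muench.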

[2] = Selectivity ratio of CC50 for MDCK cells to EC50 for Influenza A virus (A/WSN/33); type: toxicity; conditions: dog, read-out: Ratio CC50/EC50
Outline: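 SI is calculated as CC50 (MDCK, 72 h MTT) divided by EC50 (72 h crystal-violet CPE assay in MDCK).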

Influenza A virus [3] = test: Antiviral activity against Influenza A virus (A/WSN/33) infected in MDCK cells assessed as reduction in virus-induced cytopathic effect after 72 hrs by crystal violet-staining based assay; type: functional, organism-based; conditions: A/WSN/1933(H1N1)
Outline: (§2)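 Cells seeded at 2 × 10^4/well in E10 (DMEM, 10% FBS), 16–24 h at 37 °C/5% CO2, washed with DPBS, then infected at nine-fold TCID50 with or without serial compound concentrations. Influenza is run in MDCK and enterovirus/rhinovirus in RD. Incubated 72 h, fixed in 4% paraformaldehyde, stained with 0.1% crystal violet, and read for cell density. EC50 = 50% CPE inhibition by Reed–Muench; mean ± S.D. of at least three runs.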

[4] = Cytotoxicity against human RD cells assessed as cell death after 72 hrs by MTT assay; type: cell-based; outline: as §1
Influenza A virus [5] = test: Antiviral activity against Influenza A virus (A/WSN/33) infected in MDCK cells at 1 uM added at 3 hrs to 9 hrs post infection and measured after 9 hrs by plaque assay; type: functional, organism-based; conditions: A/WSN/1933(H1N1)
Outline: (§3)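 MDCK monolayers exposed to compound (1 or 10 μM) over windows of −3, −1, 0, 3 or 6 to 9 h pi. A/WSN/33 adsorbed at MOI 0.1 from −1 to 0 h, then removed with a PBS wash. Supernatant taken at 9 h pi and titred by plaque assay, normalised to virus-only (100%). Average of three independent experiments.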

[6] = Selectivity ratio of CC50 for human RD cells to EC50 for Enterovirus A71 TW/4643/1998; type: toxicity; conditions: read-out: Ratio CC50/EC50
Outline: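 RD cells (2 × 10^4/well, DMEM 10% FBS, 16–24 h) infected with enterovirus at nine-fold TCID50 with compound, 72 h, 37 °C, 5% CO2. Cells were fixed in 4% paraformaldehyde, stained with 0.1% crystal violet, and EC50 taken by Reed–Muench. CC50 came from 72 h exposure of uninfected RD cells, MTT 3 h, A570, Reed–Muench. SI = CC50/EC50; three independent experiments.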

Influenza A virus [7] = test: Antiviral activity against Influenza A virus (A/WSN/33) infected in MDCK cells at 1 uM added at -1 hrs to 9 hrs post infection and measured after 9 hrs by plaque assay; type: functional, organism-based; conditions: A/WSN/1933(H1N1); outline: as §3
[8] = biological target: Hemagglutinin (Influenza A virus) (UniProt B4URE7); test: Inhibition Influenza A virus (A/WSN/33) HA infected in guinea pig RBC assessed as reduction in hemagglutination at serial dilution from 50 uM after 1 hr by HAI assay; conditions: Influenza A virus (A/WSN/1933(H1N1))
Outline: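 Virus titrated on 0.5% guinea pig RBCs to define 1 HA unit; 4 HA units used. Compound two-fold serially diluted from 50 µM and mixed with virus for 30 min at room temperature, or tested without virus for direct agglutination. 0.5% RBCs then added and agglutination scored after 1 h. DMSO/RBC-only and virus-only controls included.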

Enterovirus [9] = test: Antiviral activity against Rhinovirus 71903 infected in human RD cells after 72 hrs by crystal violet-staining based assay; type: functional, organism-based; conditions: Enterovirus, 71903, RD; outline: as §2
Influenza A virus [10] = test: Inhibition of viral protein sub-cellular distribution in Influenza A virus (A/WSN/33) infected in MDCK cells assessed as reduction in M1 protein distribution to cytoplasm at 1 uM measured after 9 hrs post infection by IF-staining based microscopy; type: functional, organism-based; conditions: A/WSN/1933(H1N1)
Outline: (§4)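 MDCK cells grown on coverslips (2 × 10^5/well, 16 h), infected at MOI 0.1 for 1 h, washed, then kept in E0 with test compound (1 or 10 μM) or LMB 10 nM; DMSO 0.05% as mock. Fixed at 9 h pi in 4% paraformaldehyde and immunostained for M1, NP, NS2 or PA (1:50), with Hoechst nuclear stain. Viewed by confocal microscopy at 63×. NP nuclear/cytoplasmic intensity ratio quantified; three independent experiments.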

[11] = Selectivity ratio of CC50 for MDCK cells to EC50 for pandemic Influenza A virus A/TW/2235/09 (H1N1) SO4; type: toxicity; conditions: dog, read-out: Ratio CC50/EC50
Outline: (§5)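 MDCK cells (2 × 10^4/well, E10, 16–24 h) infected at nine-fold TCID50 with compound for 72 h, 37 °C, 5% CO2. Cells were fixed in 4% paraformaldehyde and stained with crystal violet; EC50 is from Reed–Muench. For CC50, cells had compound alone for 72 h, then MTT 3 h, DMSO, A570, Reed–Muench. SI = CC50/EC50; three independent experiments.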

MDCK [12] = test: Inhibition of CRM1 in MDCK cells infected with Influenza A virus (A/WSN/33) assessed as reduction in CRM1-mediated viral protein nuclear export by measuring reduction in NP protein distribution to cytoplasm at 1 uM measured after 9 hrs post infection by IF-staining based microscopy; type: cell-based; conditions: Canis lupus familiaris; outline: as §4
Enterovirus [13] = test: Antiviral activity against Rhinovirus 71803 infected in human RD cells after 72 hrs by crystal violet-staining based assay; type: functional, organism-based; conditions: Enterovirus, 71803, RD; outline: as §2
Enterovirus A71 = test: Antiviral activity against Enterovirus A71 TW/4643/1998 infected in human RD cells after 72 hrs by crystal violet-staining based assay; type: functional, organism-based; conditions: Enterovirus A, TW/4643/1998, RD; outline: as §2
enterovirus D68 = test: Antiviral activity against Enterovirus D68 TW/2795/2014 clade B3 infected in human RD cells after 72 hrs by crystal violet-staining based assay; type: functional, organism-based; conditions: Enterovirus D, TW/2795/2014 clade B3, RD; outline: as §2
Influenza A virus [14] = test: Antiviral activity against pandemic Influenza A virus A/TW/2235/09 (H1N1) SO4 infected in MDCK cells after 72 hrs by crystal violet-staining based assay; type: functional, organism-based; conditions: A/TW/2235/09 (H1N1) SO4, MDCK; outline: as §2
Influenza A virus [15] = test: Antiviral activity against Influenza A virus A/TW/3446/02 (H3N2) infected in MDCK cells after 72 hrs by crystal violet-staining based assay; type: functional, organism-based; outline: as §2
[16] = Selectivity ratio of CC50 for MDCK cells to EC50 for Influenza A virus A/TW/3446/02 (H3N2); type: toxicity; conditions: dog, read-out: Ratio CC50/EC50; outline: as §5
Influenza A virus [17] = test: Inhibition of viral protein sub-cellular distribution in Influenza A virus (A/WSN/33) infected in MDCK cells assessed as reduction in M1 protein distribution to cytoplasm at 10 nM measured after 9 hrs post infection by IF-staining based microscopy; type: functional, organism-based; conditions: A/WSN/1933(H1N1); outline: as §4
Influenza A virus [18] = test: Antiviral activity against Influenza A virus (A/WSN/33) infected in MDCK cells assessed as reduction in NP protein distribution to cytoplasm at 10 nM measured after 9 hrs post infection by IF-staining based microscopy; type: functional, organism-based; conditions: A/WSN/1933(H1N1); outline: as §4
Influenza A virus [19] = test: Inhibition of viral protein sub-cellular distribution in Influenza A virus (A/WSN/33) infected in MDCK cells assessed as reduction in NS2 protein distribution to cytoplasm at 10 nM measured after 9 hrs post infection by IF-staining based microscopy; type: functional, organism-based; conditions: A/WSN/1933(H1N1); outline: as §4
Influenza A virus [20] = test: Antiviral activity against Influenza A virus (A/WSN/33) infected in MDCK cells assessed as reduction in M1 protein distribution to cytoplasm at 10 nM measured after 9 hrs post infection by IF-staining based microscopy; type: functional, organism-based; conditions: A/WSN/1933(H1N1); outline: as §4
Influenza A virus [21] = test: Antiviral activity against Influenza A virus (A/WSN/33) infected in MDCK cells assessed as reduction in NS2 protein distribution to cytoplasm at 10 nM measured after 9 hrs post infection by IF-staining based microscopy; type: functional, organism-based; conditions: A/WSN/1933(H1N1); outline: as §4
Influenza A virus [22] = test: Inhibition of viral protein sub-cellular distribution in Influenza A virus (A/WSN/33) infected in MDCK cells assessed as reduction in PA protein distribution to cytoplasm at 10 nM measured after 9 hrs post infection by IF-staining based microscopy; type: functional, organism-based; conditions: A/WSN/1933(H1N1); outline: as §4
MDCK [23] = test: Inhibition of CRM1 in MDCK cells infected with Influenza A virus (A/WSN/33) assessed as reduction in CRM1-mediated viral protein nuclear export by measuring reduction in NP protein distribution to cytoplasm at 10 nM measured after 9 hrs post infection by IF-staining based microscopy; type: cell-based; conditions: Canis lupus familiaris; outline: as §4
Influenza A virus [24] = test: Antiviral activity against Influenza A virus (A/WSN/33) infected in MDCK cells assessed as reduction in PA protein distribution to cytoplasm at 10 nM measured after 9 hrs post infection by IF-staining based microscopy; type: functional, organism-based; conditions: A/WSN/1933(H1N1); outline: as §4

Chain of Hemagglutinin (Influenza A virus) (B4URE7 as listed by the source): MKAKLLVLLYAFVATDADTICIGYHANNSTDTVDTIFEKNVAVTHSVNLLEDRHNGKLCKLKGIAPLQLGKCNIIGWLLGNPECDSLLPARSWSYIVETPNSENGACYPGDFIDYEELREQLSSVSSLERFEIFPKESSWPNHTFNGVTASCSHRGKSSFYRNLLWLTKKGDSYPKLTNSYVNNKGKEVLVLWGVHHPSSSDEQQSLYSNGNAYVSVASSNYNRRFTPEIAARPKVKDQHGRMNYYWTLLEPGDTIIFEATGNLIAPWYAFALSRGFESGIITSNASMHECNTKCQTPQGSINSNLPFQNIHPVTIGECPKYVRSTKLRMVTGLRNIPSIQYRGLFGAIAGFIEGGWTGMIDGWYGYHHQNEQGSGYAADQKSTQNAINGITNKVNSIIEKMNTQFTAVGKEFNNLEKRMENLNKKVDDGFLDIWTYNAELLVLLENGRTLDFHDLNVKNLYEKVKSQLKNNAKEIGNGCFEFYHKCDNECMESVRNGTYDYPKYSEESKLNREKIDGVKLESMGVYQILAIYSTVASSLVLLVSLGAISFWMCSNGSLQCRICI

| Structure (SMILES) | CC50 at 72 h [1] [µM] | selectivity ratio [2] | EC50 (Influenza A virus [3]) [µM] | further results |
| --- | --- | --- | --- | --- |
| C=C(CC(=O)Nc1cc(F)ccc1F)C(=O)Nc1cc(F)ccc1F | 32.8 | 26 | 1.26 |  |
| C=C(CC(=O)Nc1ccccc1C(F)(F)F)C(=O)Nc1ccccc1C(F)(F)F | > 110 |  | > 50 |  |
| C=C(CC(=O)Nc1ccccc1C(F)(F)F)C(=O)O | > 110 |  | > 50 |  |
| C=C(CC(=O)Nc1ccc(Br)cc1F)C(=O)Nc1ccc(Br)cc1F | > 110 | > 111 | 0.99 |  |
| O=C(/C=C\n1cnc(-c2cc(C(F)(F)F)cc(C(F)(F)F)c2)n1)NNc1ccccn1 [VERDINEXOR] | 31.8 | 9.69 | 3.28 |  |
| C=C(CC(=O)Nc1cccc(C(F)(F)F)c1)C(=O)O | > 110 |  | > 50 |  |
| C=C(CC(=O)Nc1cc(Cl)ccc1F)C(=O)Nc1cc(Cl)ccc1F | 19.9 | 111 | 0.18 |  |
| C=C(CC(=O)Nc1ccc(Cl)cc1F)C(=O)Nc1ccc(Cl)cc1F | > 110 | > 164 | 0.67 |  |
| C=C(CC(=O)Nc1cc(F)ccc1C(F)(F)F)C(=O)O | > 110 |  | > 50 |  |
| C=C(CC(=O)Nc1ccc(C(F)(F)F)cc1F)C(=O)Nc1ccc(C(F)(F)F)cc1F | > 110 | > 785 | 0.14 | CC50 at 72 h [4]: 9.31 µM; Activity (Influenza A virus [5]): Active; selectivity ratio [6]: 1; Activity (Influenza A virus [7]): Active; inhibition [8]: inactive; EC50 (Enterovirus [9]): > 50 µM; inhibition (Influenza A virus [10]): inactive; selectivity ratio [11]: > 67; inhibition (MDCK [12]): Active; EC50 (Enterovirus [13]): > 50 µM; EC50 (Enterovirus A71): 6.69 µM; EC50 (enterovirus D68): > 50 µM; EC50 (Influenza A virus [14]): 1.62 µM; EC50 (Influenza A virus [15]): 0.96 µM; selectivity ratio [16]: > 114 |
| C=C(CC(=O)Nc1ccc(F)cc1C(F)(F)F)C(=O)O | > 110 |  | > 50 |  |
| CCC(=C/[C@H](C)C/C=C/C(C)=C/[C@@H](C)C(=O)[C@@H](C)[C@H](O)[C@@H](C)C/C(C)=C/C(=O)O)/C=C/[C@@H]1OC(=O)C=C[C@@H]1C [LEPTOMYCIN B] | > 0.88 | > 4 | 0.18 | inhibition (Influenza A virus [17]): inactive; Activity (Influenza A virus [18]): Active; inhibition (Influenza A virus [19]): inactive; Activity (Influenza A virus [20]): inactive; Activity (Influenza A virus [21]): inactive; inhibition (Influenza A virus [22]): inactive; inhibition (MDCK [23]): Active; Activity (Influenza A virus [24]): inactive |
| C=C(CC(=O)Nc1ccc(F)cc1C(F)(F)F)C(=O)Nc1ccc(F)cc1C(F)(F)F | > 110 |  | > 50 |  |

From ChEMBL document CHEMBL4316597, “Design, Synthesis, and Biological Evaluation of Itaconic Acid Derivatives as Potential Anti-Influenza Agents” (J Med Chem, 2019)
